M4 ag: agonists of human muscarinic M4 receptor (CHRM4); hit rate 0.14% among 360,000; activation, % at 3 µM; P08173; CHO-K1 hM4/Gqi5, Fluo-8 calcium fluorescence; vehicle 0%, full acetylcholine response 100%;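 active = activation above the run mean over all test wells plus 3 SD, cut at about 32% in these data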;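 also: peak over basal fluorescence ratio per well then scaled between controls; 0% = DMSO wells and 100% = acetylcholine at EC100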
CHRM4 PAM: positive allosteric modulators of human muscarinic M4 receptor; activation, % at 3 µM; CHO-K1 hM4/Gqi5, Fluo-8 calcium fluorescence, ACh EC20; 0% = ACh EC20, 100% = maximal ACh; P08173; hit rate 0.4% among 360,000;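 active = activation above its plate's cutoff, the mean activation of sample wells plus 3 SD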
CHRM5 agonist: CHRM5 agonism in calcium assay; activation, % at 3 µM; CHO-K1 hM5 cells, Fluo-8 calcium fluorescence; 0% DMSO wells, 100% maximal acetylcholine response; hit rate 0.19% among 360,000; P08912;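 active = activation above the run's mean over test compounds plus 3 SD, cut at about 23% in these data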;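 also: signal is peak over basal fluorescence ratio across the kinetic read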
Target sequence (P08912 whole entry, looked up): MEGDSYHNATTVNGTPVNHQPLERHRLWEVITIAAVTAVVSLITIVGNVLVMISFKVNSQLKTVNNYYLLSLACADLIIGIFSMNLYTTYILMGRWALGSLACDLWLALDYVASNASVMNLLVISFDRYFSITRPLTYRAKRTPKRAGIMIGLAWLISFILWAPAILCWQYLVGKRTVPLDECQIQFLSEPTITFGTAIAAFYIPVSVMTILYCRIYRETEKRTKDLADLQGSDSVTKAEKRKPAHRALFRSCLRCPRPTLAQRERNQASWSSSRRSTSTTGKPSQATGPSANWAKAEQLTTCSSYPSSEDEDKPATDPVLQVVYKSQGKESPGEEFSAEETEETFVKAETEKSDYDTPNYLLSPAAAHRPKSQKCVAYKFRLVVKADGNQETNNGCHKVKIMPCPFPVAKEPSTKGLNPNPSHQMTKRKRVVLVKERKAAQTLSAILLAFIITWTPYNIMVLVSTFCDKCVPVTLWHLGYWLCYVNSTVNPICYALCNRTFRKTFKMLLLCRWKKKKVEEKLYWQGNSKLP
CHRM5 antagonist: blocks acetylcholine activation of human M5 receptor | CHO-hM5 cells, Fluo-8 calcium fluorescence, ACh EC80 | P08912 | inhibition, % at 3 µM | hit rate 0.59% among 360,000 | AID 624040;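 active = inhibition above a per-plate cutoff, the mean of that plate's test compounds plus 3 SD, cut at about 27% in these data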;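 also: 0% = acetylcholine EC80 with DMSO and 100% = DMSO without agonist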
M4 antag: antagonists of human muscarinic M4 receptor (CHRM4) | P08173 | CHO-hM4 cells, ACh EC80, Fluo-8 calcium fluorescence | inhibition, % at 3 µM | hit rate 0.73% among 360,000;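 active = inhibition above its plate's cutoff, the mean inhibition of sample wells plus 3 SD, cut at about 27% in these data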;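 also: 0% = acetylcholine EC80 with DMSO and 100% = DMSO without agonist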
M5 PAM: CHRM5 positive allosteric modulation | AID 624038 | hit rate 0.3% among 360,000 | CHO-K1 hM5, Fluo-8 calcium, ACh EC20 PAM; 0% = ACh EC20, 100% = ACh EC100 | activation, % at 3 µM | P08912;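 active = activation above the run cutoff, the mean activation of all test compounds plus 3 SD, cut at about 18% in these data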
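Assay system: CHO-K1 hM5 cells. Also added: acetylcholine at EC20 concentration, added after compound. Dosing: 3 µM, single dose. Times: compound preincubation 140 s before EC20 acetylcholine addition. Signal: Fluo-8 calcium fluorescence. Measure: % activation relative to EC20 and EC100 ACh responses. Repeats: singlicate, one well per test compound.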
Active calls of the source: *; ! = not confirmed by another sample. Rows were chosen to be rich in hits. Some 1.9% of all compounds tested hit in one or more screens of this group.

SMILES | M4 ag | CHRM4 PAM | CHRM5 agonist | CHRM5 antagonist | M4 antag | M5 PAM
COc1cc(NC(=O)c2ccc(F)cc2)c(OC)cc1Cl | -1 | -2 | -14 | -4 | -5 | 10
O=C(NCCN1CCN(Cc2ccccc2)CC1)Nc1cc(Cl)cc(Cl)c1 | 45* | -53 | 13 | 21 | 43* | -28
COCc1c(C(=O)OCC(=O)N2c3ccccc3NC(=O)C2(C)C)oc2ccccc12 | 15 | -10 | 4 | 13 | 27* | -12
O=S(=O)(Nc1cccc2cccnc12)c1ccc(S(=O)(=O)N2CCCC2)cc1 | 3 | -22 | -4 | 9 | 31* | -7
CCOc1ccccc1NC(=O)CCCN1C(=S)NC(C)(C)CC1C (stereo unspecified) | 0 | 6 | -4 | -5 | -7 | 2
CCc1cc(C(=O)NCC(C)(C)N2CCOCC2)sc1C | 0 | 3 | -4 | -2 | -3 | 6
C=CCOc1ccc(CN(C)C(=O)C2CCCO2)cc1 (stereo unspecified) | 0 | 0 | -2 | 11 | 5 | 5
S=C1N(c2ccccc2)C(c2ccc(Br)cc2)N2CCCN12 (stereo unspecified) | -1 | -55 | -19 | 38* | 79* | -37
Cc1ccc2nc(SCC(=O)N3CCC(Cc4ccccc4)CC3)nc(=O)n2c1 | 35* | -15 | -3 | 5 | -7 | -18
COc1ccc(-n2c(C)cc(/C=C3\SC(=S)N(Cc4ccco4)C3=O)c2C)cc1 | 2 | 1 | 8 | 8 | 7 | 0
OC(COc1ccc(CNCCc2ccccc2F)cc1)CN1CCCCC1 (stereo unspecified) | 1 | -12 | -7 | 5 | -3 | -3
CC[C@H](C)[C@H]1CNC(=S)N1CC1CCN(CCCC2CCCC2)CC1 | 2 | -14 | -3 | 16 | 27* | -17
CC1=C(C(=O)N2CCCCCC2)CC(CC(=O)NCc2cccc3ccccc23)C(=O)N1CCC1=CCCCC1 (stereo unspecified) | 15 | -9 | 5 | 9 | 2 | -7
CC1(C)O[C@@H]2C[C@H]3[C@@H]4CCC5=CC(=O)C=C[C@]5(C)[C@@]4(F)[C@@H](O)C[C@]3(C)[C@]2(C(=O)CO)O1 | 2 | -15 | 1 | 6 | 46* | -13
Cc1ccc(Oc2ncccc2CO)cc1 | 2 | 26* | 0 | -15 | -4 | 6
CN(CC1COCCO1)C(=O)c1cc(COc2c(F)cccc2F)on1 (stereo unspecified) | 3 | 23* | 0 | 0 | 2 | 0
O=C(COC(=O)COc1ccccc1)Nc1ccc(Br)cc1Br | 0 | 1 | 2 | 12 | 6 | 3
CCc1ccc(Nc2n[n+](-c3ccccc3)c(-c3c(Cl)cccc3Cl)s2)cc1 | 43* | -19 | 49* | 70* | 24 | -25
Cc1cc(C)cc(NC(=O)C(NCCN2CCOCC2)c2ccccc2)c1 (stereo unspecified) | 1 | -9 | -11 | 8 | 4 | -15
Cc1ccc(OS(=O)(=O)c2c(C)nn(C)c2Cl)c(C)c1 | 0 | -17 | -8 | 31* | 43* | -34
COc1ccc(S(=O)(=O)Nc2cccc3c2O[C@H](CN(C)C(=O)Nc2ccc(C(F)(F)F)cc2)[C@@H](C)CN([C@H](C)CO)C3=O)cc1 | 5 | 1 | -8 | 2 | -14 | -1
Cc1ccc(NC(=O)CS(=O)(=O)c2cn(CC(=O)N3CCOCC3)c3ccccc23)cc1 | 2 | 25 | -3 | -9 | 36* | 3
COc1ccc(C)cc1NC(=O)CN1C(=O)COc2ccc(C)cc21 | 1 | 4 | 5 | -14 | -11 | 22*
C/C(=N\NC(=O)Cc1ccccc1)c1ccc(Cl)s1 | 1 | 13 | -3 | 6 | -5 | -2
CC1CN(S(=O)(=O)c2cccc3nsnc23)CC(C)O1 (stereo unspecified) | 0 | -9 | -2 | 2 | 27* | 5
SMILES | M4 ag | CHRM4 PAM | CHRM5 agonist | CHRM5 antagonist | M4 antag | M5 PAM
O=[N+]([O-])c1ccc2c(c1)nnn2-c1ccccc1 | 1 | -1 | -5 | 9 | 0 | 0
COCCN1Cc2cccc(C(=O)Nc3cc(C)cc(C)c3)c2C1=O | 1 | -2 | -7 | -1 | 0 | -1
Cc1ccc(NC(=O)c2cnc(N3CCN(c4ccccn4)CC3)c3ccccc23)c(Br)c1 | 12 | -21 | 3 | 14 | 30* | -15
CSc1ncccc1C(=O)OCC(=O)N(CC(C)C)c1c(N)n(Cc2ccccc2)c(=O)[nH]c1=O | 1 | 5 | -4 | 5 | 9 | -2
COc1cc(Cl)c(C)cc1NC(=O)c1ccc(NS(=O)(=O)c2ccc(F)c(F)c2)cc1 | 0 | 20* | 1 | 5 | -9 | 8
CCN(CC)CCCN(C(=O)c1ccc(Br)cc1)c1nc(-c2ccc(OC)cc2)cs1 | 9 | 46* | -4 | -2 | 9 | 3
Cn1c(SCC(=O)Nc2ccc3c(c2)CCC3)nnc1C1CC1 | 3 | 3 | -3 | -2 | -20 | -6
Cn1c(CNC(=O)C(Cc2ccccc2)NC(=O)c2ccccc2F)cc(=O)n(C)c1=O (stereo unspecified) | 2 | -1 | 0 | 5 | 7 | 0
O=C1NC(=S)NC1(c1ccccc1)c1ccccc1 | 0 | -9 | -11 | 9 | 41* | -14
CCOCC(=O)Nc1ccc([N+](=O)[O-])cc1OC | 1 | 12 | -3 | 4 | -8 | 1
Cc1ccccc1OCCNCC(C)O (stereo unspecified) | 2 | 12 | 7 | 11 | -12 | 28*
O=C(COC(=O)C1CC2C=CC1C2)Nc1cccc(S(=O)(=O)N2CCCCCC2)c1 (stereo unspecified) | 17 | -13 | 4 | 31* | 23 | -20
CCC(C)Sc1cccc(-c2nc3cc(C)ccn3c2NCc2ccccc2)c1 (stereo unspecified) | 8 | -12 | -7 | 17 | 44*! | -26
CC[C@]1(C(=O)OC)[C@H]2C(=O)N(C)C(=O)[C@H]2[C@H]2CN=C(SCc3ccc(OC)cc3)N21 | 2 | 15 | 0 | -8 | -4 | 3
O=S(=O)(Nc1cccnc1)c1ccc(Cl)cc1 | 2 | 20* | -1 | 2 | -3 | -4
CC(C)NS(=O)(=O)c1ccc(NC(=O)C(C)OC(=O)CCC(=O)c2cccs2)cc1 (stereo unspecified) | 10 | -8 | 11 | -4 | 0 | 0
CCOc1cc(N2CCOCC2)c(OCC)cc1NC(=O)CN1C(=O)NC(C)(c2ccc(OC)cc2)C1=O (stereo unspecified) | 7 | 17 | 3 | 7 | -25 | 4
CC(=O)c1ccccc1NC(=O)CSc1n[nH]c(=O)n1C1CC1 | 4 | 2 | 1 | 16 | -5 | -6
O=C(c1cccc(Oc2ccc([N+](=O)[O-])cc2Cl)c1)N1CCOCC1 | 1 | -4 | -2 | 27* | 3 | -12
N#C/C(=N/Nc1ccccc1[N+](=O)[O-])C(N)=S | 17 | -9 | 5 | 29* | 10 | -12
O=[N+]([O-])c1ccc2c(c1)C(N1CCN(CCO)CC1)Cc1ccc(F)cc1S2 (stereo unspecified) | 14 | -12 | -3 | 1 | 17 | -8

Assay outcomes deposited in PubChem BioAssay by The Scripps Research Institute Molecular Screening Center.
